Experimental data of several laboratories.
Compare with care: the assays were run in different laboratories.
Read-out: chemical stability

`COc1ccc(S(=O)(=O)NCC2CCN(C(=O)OC(C(F)(F)F)C(F)(F)F)CC2)cc1` has a half-life of 155 min (HPLC; aqueous buffer; 167 µM; pH 7.4).
For `CO[C@@H](C[C@H]1C(C)=CC[C@@H]2[C@]3(C)C[C@H](O[C@@H]4O[C@@H](C)[C@H](OC(=O)c5cccc(O)c5)[C@@H](O[C@@H]5O[C@H](CO)[C@@H](O)[C@H](O)[C@H]5NC(C)=O)[C@H]4O)[C@@H](O)C(C)(C)[C@H]3CC[C@]21C)[C@H](N)C(=O)O.O=C(O)C(F)(F)F`, the half-life was greater than 480 min (simulated intestinal fluid; 1 µM; pH 6.8).
`O=C(OC(C(F)(F)F)C(F)(F)F)N1CCC(CNS(=O)(=O)c2ccc(Cl)cc2)CC1` has a half-life of 412 min (HPLC; aqueous buffer; 167 µM; pH 7.4).
The half-life of `CO[C@@H]1[C@H](O)[C@@H](CO)O[C@H]1n1c([N+](=O)[O-])nc2c(=O)[nH]c(N)nc21` is reported as 660 min (HPLC; aqueous buffer; 500 µM; pH 2).
`CCOC(=O)c1nn(C(=O)C2CC2)c2ccccc2c1=O` gave a half-life of 86.3 min (aqueous buffer; pH 7.3).
The half-life of `COc1cc(/C=C/C(=O)CC(=O)/C=C/c2ccc(O)c(OC)c2)ccc1O` is reported as 54 min (HPLC; culture medium; 10 µM).
The half-life of `Nc1nc2c(nc([N+](=O)[O-])n2[C@@H]2O[C@H](CO)[C@@H](O)[C@H]2O)c(=O)[nH]1` is reported as 321 min (HPLC; aqueous buffer; 500 µM; pH 2).
With `Cc1cccc(C(=O)n2ncc(=O)c3cc([N+](=O)[O-])ccc32)c1` the half-life was 33 min (aqueous buffer; pH 7.3).
The half-life of `COc1ccc(OC)c(/C=C2\CC/C(=C\c3ccc(O)c(OC)c3)C2=O)c1` is reported as 156 min (HPLC; culture medium; 10 µM).
For `Cc1cn([C@H]2C=C[C@@H](CO)O2)c(=O)[nH]c1=O`, the half-life was greater than 2400 min (HPLC; aqueous buffer; 920 µM; pH 7.3).
The half-life of `Cc1cccc(C(=O)Oc2cnnc3ccc([N+](=O)[O-])cc23)c1` is reported as 41.9 min (aqueous buffer; pH 7.3).
With `Cc1ccc(S(=O)(=O)NCC2CCN(C(=O)OC(C(F)(F)F)C(F)(F)F)CC2)cc1` the half-life was 74.4 min (HPLC; aqueous buffer; 167 µM; pH 7.4).
`Cn1nnc2c(-c3ccccc3)ncn2c1=O` has a half-life of greater than 1200 min (HPLC; PBS; pH 7.4).
